# Screens (PubChem BioAssay)
# An excerpt weighted towards active compounds, which were near 3.6% of everything screened.
# Wnt bcat act: Wnt/beta-catenin pathway activators, primary screen, cell-based, plate reader, single point; Wnt/beta-catenin reporter cell assay, activator; activation, % at 9.35 µM; 300,000 compounds, 1.2% hits; AID 743398, 2014; in the data active = activation above about 30%, passing the limit was not always enough; inconclusive = no clear call, values can overlap the other calls;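 also: 0% = neutral control wells and 100% = positive control wells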
# HSF-1 act: HSF-1 activators, primary screen, NIH3T3-HGL cells, MG132 stress, luminescence, single point. NIH3T3-HGL HSF-1 luciferase reporter, 8 h; 100% = twice DMSO control signal. activation, % at 9 µM. 300,000 compounds, 1.7% hits. AID 504408, 2011;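 active = mean replicate activation of at least 50% with a set share of replicates each reaching 50%; inconclusive = only one of those two conditions met; inactive = mean below 50% and too few replicates reaching it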;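 also: 0% = median of the neutral control wells and 100% = twice that signal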
# SR-BI uptake up: activators of SR-BI mediated DiI-HDL uptake, primary screen, ldlA[mSR-BI] CHO cells, DiI fluorescence; AID 504775, 2011; 3 h; 100 = double the neutral-control signal; activation, % at 12.5 µM; 320,000 compounds, 0.096% hits;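 active = mean replicate activation of at least 60% and every replicate at or above 60%; inconclusive = mean or all-replicate condition met, but not both; inactive = mean below 60% and not all replicates reaching 60%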;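 also: 0% = median plate neutral-control signal and 100% = twice that signal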
#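 Material: SR-BI-overexpressing, LDLR-lacking CHO cells; schedule: compound exposure 3 h, 37 °C; reagent: DiI-labelled HDL at 10 µg/mL final; technique: bottom-read fluorescence, 550/595 nm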
# SR-BI HDL uptake: inhibitors of SR-BI mediated HDL lipid uptake, primary screen, ldlA[mSR-BI] cells, fluorescence, single point | Scavenger receptor class B member 1 (Mus musculus), Q61009 | ldlA[mSR-BI] CHO cells, DiI-HDL uptake fluorescence, 3 h | inhibition, % at 12.5 µM | 320,000 compounds, 0.96% hits | AID 488896, 2010;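 active = mean replicate inhibition of at least 70% and a set share of replicates each scoring 70 or more; inconclusive = meets just one of the two criteria; inactive = fails both criteria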;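 also: 0% = median of neutral control wells and 100% = median of positive control wells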
# Target sequence (Q61009 whole entry, looked up): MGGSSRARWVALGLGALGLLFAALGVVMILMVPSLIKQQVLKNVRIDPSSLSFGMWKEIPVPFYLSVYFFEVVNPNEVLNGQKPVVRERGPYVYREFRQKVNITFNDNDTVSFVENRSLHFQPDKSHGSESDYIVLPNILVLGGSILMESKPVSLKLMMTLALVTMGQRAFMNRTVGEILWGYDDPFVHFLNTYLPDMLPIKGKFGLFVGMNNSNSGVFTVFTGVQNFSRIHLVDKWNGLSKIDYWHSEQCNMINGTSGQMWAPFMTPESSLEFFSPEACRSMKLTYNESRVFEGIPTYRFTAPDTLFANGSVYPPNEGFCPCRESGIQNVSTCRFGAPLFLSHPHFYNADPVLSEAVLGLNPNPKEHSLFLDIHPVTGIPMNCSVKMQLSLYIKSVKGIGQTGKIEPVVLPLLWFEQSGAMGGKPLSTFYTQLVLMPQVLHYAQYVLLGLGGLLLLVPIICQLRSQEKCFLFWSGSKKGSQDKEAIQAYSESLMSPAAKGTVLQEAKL
# MITF TRPM1 HTS: activators of MITF-driven TRPM1 promoter reporter, primary screen, cell-based, SK-MEL-5, luciferase, single point; AID 588334, 2011; 300,000 compounds, 0.75% hits; SK-MEL-5 TRPM1-promoter luciferase, 24 h; % of positive control, neutral wells = 0; activation, % at 12.5 µM;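 active = mean activation of at least 80% with every replicate also reaching 80%; inconclusive = mean reaches 80% but some replicate falls short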;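 also: 0% = neutral control wells and 100% = parthenolide positive control wells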
# * hit, by the source's call; ? = inconclusive; nt = no result shown; ! = a repeat was not active.
SMILES,Wnt bcat act,HSF-1 act,SR-BI uptake up,SR-BI HDL uptake,MITF TRPM1 HTS
COc1ccc(OC)c(C(=O)NC2CCSc3ccccc32)c1 (configuration not stated),0,18,-20,20,4
c1ccc(CCCNc2ncnc3nc[nH]c23)cc1,2,7,12,-12,nt
CCCCc1ccc(Nc2ncnc3nc[nH]c23)cc1,25,6,-1,1,105*
Cc1ccc2cccc(NS(=O)(=O)c3ccccc3)c2n1,-3,140*,nt,nt,nt
Cc1cc2c([nH]c3ccccc32)c2c1OC(C)(C)C=C2,1,43,-66,66,91*
COc1ccc(N=Nc2ccc3ccccc3c2)c(O)c1,7,-55,-14,14,nt
COc1ccc(/C=N/Nc2cc(C)nc(-n3nc(C)cc3C)n2)c(OC)c1,2,8,-79,79*,-61
Cc1ccc(C(=O)N2CCN3C(=O)c4ccccc4C23c2ccc(Cl)cc2)cc1 (configuration not stated),nt,2,14,-14,-45
COc1ccc(NC(=O)c2ccc(CNc3c(NC4CCCCC4)c(=O)c3=O)cc2)cc1OC,-2,8,-78,78*!,-6
Cc1cccc(OCc2nc(-c3nonc3N)no2)c1C,62*,nt,-24,24,?
C/C(CC(=O)Nc1ccc(Cl)c(C(F)(F)F)c1)=N\NC(=O)c1cc2ccccc2cc1O,-8,19,-112,112*,-7
COc1ccc(/C(C)=N/NC(=S)NCCc2ccccc2)c(O)c1,1,53*,nt,nt,nt
CCOc1ccc(C2C(C(=O)c3ccco3)=C(O)C(=O)N2Cc2cccnc2)cc1 (configuration not stated),35*,11,6,-6,nt
COc1ccc(-c2nc(C#N)c(N3CCCCC3)o2)cc1,1,74*,-29,29,28
CN(C)CC(=O)Nc1ccc2c(c1)[C@H]1C[C@H](CC(=O)NCc3ccc4c(c3)OCO4)O[C@H](CO)[C@H]1O2,-1,nt,nt,nt,nt
Cc1nn(-c2ccc(N3CCCCC3)nn2)c(C)c1CCC(=O)Nc1cccc(F)c1,19,20,-66,66,97*
CCNC(=S)Nc1cc2oc3ccccc3c2cc1OC,2,1,-84,84*,0
Cc1ccc(Nc2ncnc3nc[nH]c23)cc1Cl,13,10,23,-22,nt
Cc1csc2nc(CSc3nc4ccccc4o3)c(Br)n12,nt,110*,-15,15,91*
c1ccc(-c2nc(-c3ccc(-c4ccon4)s3)no2)cc1,36*,25,2,-2,74
Cc1ccc(NC(=O)CN(C)C(=O)C2COc3ccccc3O2)cc1 (configuration not stated),-1,-8,18,-18,-6
COc1cccc(/C=N/Nc2ncnc3scc(-c4ccccc4)c23)c1O,-6,-5,-115,115*,-72
COc1ccccc1CN(C)C(=O)C1COc2ccccc2O1 (configuration not stated),39*,-63,-12,12,nt
c1ccc2c(c1)Nc1cc3ccccc3cc1S2,38*,nt,-9,9,nt
COC(=O)C1=C(C)N(Cc2ccccc2C(F)(F)F)C(=NCc2ccccc2C(F)(F)F)NC1c1cccc(C(F)(F)F)c1 (configuration not stated),-10,nt,nt,nt,nt
SMILES,Wnt bcat act,HSF-1 act,SR-BI uptake up,SR-BI HDL uptake,MITF TRPM1 HTS
Cc1ccc(-c2nnc(-c3cccc(Br)c3)o2)cc1,52*,64*,-16,16,53
COc1ccc(-c2coc3cc4oc(=O)c(CC(=O)O)c(C)c4cc23)cc1,0,71*,18,-18,nt
O=C(CCCc1ccccc1)N=C1SC2CS(=O)(=O)CC2N1c1ccccc1F (configuration not stated),0,-6,7,-7,10
COc1cc(CN2C[C@@H](CO)O[C@@H](n3cnc4c(Nc5ccccc5)ncnc43)C2)cc(OC)c1OC,-6,nt,nt,nt,nt
COc1ccc(C(=O)NCCOc2ccccc2Cl)c(OC)c1OC,?,54*,-26,26,89*
N#Cc1cccc(NC(=O)COC(=O)Cn2nc(-c3ccccc3)oc2=O)c1,38*,nt,8,-8,11
COc1ccccc1C1=NOC(COC(=O)c2ccc([N+](=O)[O-])cc2)C1 (configuration not stated),41*,17,nt,nt,nt
Oc1ccccc1-c1n[nH]c(-c2ccccc2O)n1,4,nt,-8,8,8
O=c1cc(-c2ccccc2F)oc2ccccc12,47*,29,-3,3,nt
CCC1(CC)C(C#N)C(=O)NC(=O)C1C#N (configuration not stated),0,nt,21,-21,-4
COC(=O)/C=C1\OC(C)c2ccccc21 (configuration not stated),0,nt,nt,nt,nt
Cc1csc(-c2nc3ccccc3n2C(C(=O)Nc2c(C)cccc2C)C2CC2)c1 (configuration not stated),-1,nt,nt,nt,nt
COc1cccc(-c2cnc(C(O)c3ccc(OC)c(F)c3)[nH]2)c1 (configuration not stated),-2,nt,nt,nt,nt
O=C(Nc1ccc2ccccc2c1)c1cccc(F)c1,46*,79*,-45,45,123*
Cc1ccccc1-c1n[nH]nc1C1=CC(=O)C[C@H](c2ccc(F)cc2)C1,-1,nt,nt,nt,nt
Cc1sc2ncnc(N3CCC(C(=O)NNC(=O)COc4ccc(Br)cc4)CC3)c2c1C,-2,-10,-81,81*,-7
Cc1cn([C@H]2C[C@H](O)[C@@H](CNCc3cnc(N4CCOCC4)s3)O2)c(=O)[nH]c1=O,-1,nt,nt,nt,nt
CC(C)CN=c1cc(-c2ccccc2)oc2ccc(Cl)cc12,nt,60*,-10,10,53
C#CCOc1ccc(C2C3=C(CC(C)(C)CC3=O)N(CC(=O)O)C3=C2C(=O)CC(C)(C)C3)cc1OC,-2,60*,25,-25,nt
O=[N+]([O-])c1ccc(N/N=C\c2cccn2-c2ccccc2)nc1,nt,-9,-37,37,16
CC[C@]12c3[nH]c4cc(CCC(=O)N(C)C)ccc4c3CCN1C(=O)[C@@H](CC(=O)NCC13CC4CC(CC(C4)C1)C3)C[C@@H]2C(=O)N1CCN(C(=O)c2ccco2)CC1,-2,nt,-10,10,-3
CCCN(CC1CC1)c1cc2c(c3c1ccn3C)C1CCC2O1 (configuration not stated),-1,nt,nt,nt,nt
CCCCCCCCN1C(=O)[C@@H](CC(=O)NCCCOC)C[C@@]2(C(=O)OC)C1=C[C@H](C(C)(C)C)O[C@@H]2C,-6,nt,nt,nt,nt
CCc1nc2c(OCc3ccc(C(F)(F)F)cc3)cccn2c1N(C)C(=O)c1ccco1,-1,nt,nt,nt,nt
CCN(CC)CCCNC(=O)c1cc2cc(Cl)ccc2nc1N,0,nt,nt,nt,nt
